Experimental data gathered from unrelated publications.
Protocols differ between the studies behind these lines.
Observed: cell growth or viability

COc1ccc(NC(=O)c2c(Nc3ccccc3)sc(C#N)c2NC(=O)CNc2ccc(Br)cc2)cc1
viability (HepG2; SRB; 10 µM; 48 h): 46.2%

CCOC(=O)c1ccc(NC(=O)C2=C3C(=Nc4ccccc43)NC2=O)cc1
viability (HepG2; MTT; 6.25 µM; 24 h): 90.2%

COc1ccc(NC(=O)c2c(Nc3ccccc3)sc(C#N)c2NC(=O)CNc2ccccc2Cl)cc1
viability (HepG2; SRB; 100 µM; 48 h): 90.3%

CCOC(=O)c1ccc(-n2c(C)cc(/C=C/c3ccc(OC)cc3)c(C#N)c2=O)cc1
viability (HepG2; MTT; 1.56 µM; 24 h): 100%

COc1ccc(NC(=O)c2c(Nc3ccccc3)sc(C#N)c2NC(=O)CNc2ccc([N+](=O)[O-])cc2)cc1
viability (HepG2; SRB; 0.1 µM; 48 h): 75.2%

c1ccc(-c2csc(NCc3ncccn3)n2)nc1
CC50 (Huh-7): > 40 µM

COc1ccc(/C=N/NC(=O)c2ccc(Nc3cc(C)nc4c(O)cccc34)cc2)cc1O
inhibition (Huh-7; MTT; 20 µM): 30.2%

CCCCCCCCCCCCNC(=S)NCCCC[C@H](NS(C)(=O)=O)C(=O)N[C@@H](C)C(=O)N[C@@H](CCCNC(=N)N)C(N)=O
EC50 (HEK-293T; MTT; 72 h): ~100 µM

CCOC(=O)c1ccc(-n2c(C)cc(/C=C/c3ccc(OCC)cc3)c(C#N)c2=O)cc1
viability (HepG2; MTT; 6.25 µM; 24 h): 100%

Cc1cc(Nc2ccc(C(=O)N/N=C/c3ccc(N(C)C)cc3)cc2)c2cccc(O)c2n1
inhibition (Huh-7; MTT; 20 µM): 69.9%

COc1ccc(NC(=O)c2c(Nc3ccccc3)sc(C#N)c2NC(=O)CNc2ccc(Cl)cc2)cc1
viability (HepG2; SRB; 10 µM; 48 h): 33.2%

CO[C@]1(C(=O)N[C@@H](C)c2ccc(-n3cc(F)cn3)nc2)CC[C@H](c2nc(C)cc(Nc3cc(C)[nH]n3)n2)CC1
GI50 (NCI-H292; ATP luminescence; 72 h): > 10 µM

COc1cc([C@@H]2c3cc4c(cc3[C@@H](O[C@@H]3O[C@@H]5CO[C@@H](C)O[C@H]5[C@H](O)[C@H]3O)[C@H]3COC(=O)[C@H]23)OCO4)cc(OC)c1O
IC50 (CCD-18Co; MTS; 24 h): 48.4 µM

CCOC(=O)c1ccc(-n2c(C)cc(C)c(C#N)c2=O)cc1
viability (HepG2; MTT; 6.25 µM; 24 h): 90.3%

COc1ccc(NC(=O)c2c(Nc3ccccc3)sc(C(=O)NN=Cc3cc(OC)c(OC)c(OC)c3)c2NC(C)=O)cc1
viability (HepG2; SRB; 10 nM; 48 h): 89.2%

Cc1cc(Nc2ccc(C(=O)N/N=C/c3cccs3)cc2)c2cccc(O)c2n1
inhibition (Huh-7; MTT; 20 µM): 42.1%

CCOC(=O)Cc1sc(NCc2ncccn2)nc1-c1ccccn1
CC50 (Huh-7): > 40 µM

CC(C)C[C@H](NC(=O)[C@H](Cc1ccccc1)NC(=O)c1cnccn1)B(O)O
IC50 (NCI-H2009; ATP luminescence): 0.017 µM

CC(=O)Oc1ccc(/C=N/NC(=O)c2ccc(Nc3cc(C)nc4c(O)cccc34)cc2)cc1
inhibition (Huh-7; MTT; 20 µM): 31.2%

CNC(=O)c1cc(Oc2ccc(NC(=O)Nc3ccc(Cl)c(C(F)(F)F)c3)cc2)ccn1
viability (HepG2; SRB; 100 µM; 48 h): 40.3%

CCCCCCCCCCCCNC(=S)NCCCC[C@H](NC(=O)OCc1ccccc1)C(=O)N[C@@H](C)C(=O)N[C@@H](CCCNC(=N)N)C(N)=O
EC50 (HEK-293T; MTT; 72 h): 102 to 121 µM

Cc1cccc(/C=N/NC(=O)c2ccc(Nc3cc(C)nc4c(O)cccc34)cc2)n1
inhibition (Huh-7; MTT; 20 µM): 53.1%

CCOC(=O)c1ccc(-n2c(-c3ccc(C)cc3)cc(-c3ccc(O)cc3)c(C#N)c2=O)cc1
viability (HepG2; MTT; 25 µM; 24 h): 33.1%

COc1ccc(NC(=O)c2c(Nc3ccccc3)sc(C#N)c2NC(=O)CNc2ccc(OC)c(OC)c2)cc1
viability (HepG2; SRB; 1 µM; 48 h): 83.7%

CCOC(=O)c1ccc(N2C(N)=C(C#N)C3(C(=O)Nc4ccccc43)C(C#N)=C2O)cc1 (stereo not drawn)
viability (HepG2; MTT; 3.125 µM; 24 h): 69.3%

Cc1cc(Nc2ccc(C(=O)N/N=C/c3ccncc3)cc2)c2cccc(O)c2n1
inhibition (Huh-7; MTT; 20 µM): 76.9%

Cc1c(NC(=O)c2ccc(C(C)(C)C)cc2)cccc1-c1cn(C)c(=O)c(Nc2ccc(C(=O)N3CCOCC3)cc2)n1
GI50 (Ramos; 48 h): > 10 µM

Cc1cc(Nc2ccc(C(=O)N/N=C/c3nc4ccccc4[nH]3)cc2)c2cccc(O)c2n1
inhibition (Huh-7; MTT; 20 µM): 33%

C[C@@H](NC(=O)[C@H](CCCCNC(=O)C(F)(F)F)NS(C)(=O)=O)C(=O)N[C@@H](CCCNC(=N)N)C(N)=O
EC50 (HEK-293T; MTT; 72 h): 3.68 to 46.1 µM

COc1ccc(NCC(=O)Nc2c(C#N)sc(Nc3ccccc3)c2C(=O)Nc2ccc(OC)cc2)cc1
viability (HepG2; SRB; 0.1 µM; 48 h): 84.4%

C=CC(=O)Nc1cc(-n2c(=O)ccc3cnc4ccc(-c5ccc(NS(C)(=O)=O)cc5)cc4c32)ccc1C
GI50 (Ramos; 48 h): 1.8 µM

Cc1cc(Nc2ccc(C(=O)N/N=C/c3ccccc3)cc2)c2cccc(O)c2n1
inhibition (Huh-7; MTT; 20 µM): 32.3%

COc1cc(Nc2nccc(-c3cnn4nc(OC)ccc34)n2)cc(C(F)(F)F)c1
IC50 (NCI-H292; ATP luminescence): 0.45 µM
